Measured values reported in article PMC10731006 (Heliyon, 2023).
In brackets after ≈: the same amount, converted by molar mass. Where two headings read alike, the source gives them in different places.

Columns and labels:
[1] = tested on: breast cancer (MCF7) cells; test: MTT cytotoxicity assay, MCF7; type: cell-based, human; conditions: for SI MCF-7 (selectivity index): IC50 in HDF / IC50 in MCF-7, 96 h; for IC50: read-out: IC50 MCF-7
In short: (§1)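 Cells were grown in RPMI 1640 with 10% FCS, 2 mM L-glutamine and 1% penicillin-streptomycin at 37 °C under 5% CO2. They were seeded at 1 × 10^4 cells/ml, left overnight to adhere, and exposed 96 h to test compound diluted in medium (six final levels, 1–600), with DMSO-matched and cisplatin controls. MTT at 5 mg/ml was added for 4 h, formazan dissolved in DMSO, and A540 read, in triplicate. IC50 was fitted from the data. SI = IC50 in HDF / IC50 in this line.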

[2] = tested on: glioblastoma (U-87 MG) cells; test: MTT cytotoxicity assay, U-87 MG; type: cell-based, human; conditions: for SI U87 (selectivity index): IC50 in HDF / IC50 in U87, 96 h; for IC50: read-out: IC50 U87
In short: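 U-87 MG cells were cultured in DMEM with 10% FCS, 2 mM L-glutamine and 1% penicillin-streptomycin at 37 °C, 5% CO2. Seeding was 1 × 10^4 cells/ml; after overnight adherence, test compound diluted in medium (six final levels, 1–600) was applied for 96 h alongside DMSO-matched and cisplatin controls. Read-out: MTT 5 mg/ml for 4 h, DMSO solubilisation, A540, in triplicate, IC50 fitted. SI = IC50 in HDF / IC50 in U87.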

[3] = tested on: HDF, U87, MCF-7 and A549 cells; test: Morphological analysis; type: cell-based, human; conditions: 96 h, treatment at the respective IC50 for each cell line
In short: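 HDF, U87, MCF-7 and A549 cells were seeded at 1 × 10^4 cells/ml in flat-bottom plates and adhered overnight. They were then treated 96 h with test compound serially diluted in medium (final 1–600 μM/ml). Controls were untreated and DMSO-matched wells, plus cisplatin at 1–100 μM/mL. Cells were fixed in ice-cold methanol for 30 min at 4 °C, stained with hematoxylin, and viewed by inverted light microscopy.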

[4] = tested on: non-small cell lung cancer (A549) cells; test: MTT cytotoxicity assay, A549; type: cell-based, human; conditions: for SI A549 (selectivity index): IC50 in HDF / IC50 in A549, 96 h; for IC50: read-out: IC50 A549
In short: as §1

[5] = tested on: human dermal fibroblast (HDF, human dermal cell line); test: MTT cytotoxicity assay, normal cells; type: cell-based; conditions: read-out: IC50 HDF
In short: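 Human dermal fibroblasts were maintained in DMEM with 10% FCS, 2 mM L-glutamine and 1% penicillin-streptomycin (37 °C, 5% CO2). They were seeded at 1 × 10^4 cells/ml, allowed to adhere overnight, then treated 96 h with serially diluted test compound (six final levels, 1–600) beside DMSO-matched vehicle and cisplatin controls. Then MTT 5 mg/ml was added for 4 h, formazan taken up in DMSO, and absorbance read at 540 nm, in triplicate. IC50 was fitted.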

[6] = tested on: Escherichia coli (ATCC 25922); test: Micro-broth dilution assay; type: cell-based; conditions: ATCC25922, read-out: MIC EC
[7] = tested on: Staphylococcus aureus (ATCC 10145); test: Micro-broth dilution assay; type: cell-based; conditions: ATCC10145, read-out: MIC SA
[8] = tested on: Pseudomonas aeruginosa (ATCC 13048); test: Micro-broth dilution assay; type: cell-based; conditions: ATCC13048, read-out: MIC PA
[9] = tested on: Gram-positive and Gram-negative bacterial test strains; test: Antibacterial activity, whole panel of test strains; type: cell-based; conditions: agar diffusion
In short: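 Disc diffusion followed CLSI (2012). Test compound at 10, 50 and 100 μg/disc was loaded on 6-mm blank filter discs laid on Mueller Hinton agar seeded at 10^6 cells/ml. Strains were S. aureus ATCC 10145, B. cereus ATCC 11778, B. subtilis ATCC 6633, P. aeruginosa ATCC 13048 and E. coli ATCC 25922. Inhibition zones were recorded.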

[10] = tested on: Escherichia coli (ATCC 25922); test: Agar diffusion test, E. coli; type: cell-based; conditions: ATCC25922, read-out: Zone of inhibition EC
[11] = tested on: cancer cell lines (U87, MCF-7 and A549) compared to normal cells (HDF); test: MTT cytotoxicity, cancer cell lines compared to normal cells; type: cell-based, human; conditions: 96 h treatment
In short: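 A549 and MCF7 grown in RPMI 1640, HDF and U87 in DMEM, each with 10% FCS, 2 mM L-glutamine, 1% pen-strep, 37 °C, 5% CO2. Cells at 1 × 10^4 cells/ml were adhered overnight, then exposed 96 h to test compound (final 1–600 […] in medium). Controls were blank, untreated, DMSO-matched and cisplatin (1–100 μM/mL). MTT 5 mg/ml for 4 h; DMSO-solubilised formazan read at 540 nm, triplicate. IC50 from curve fitting; selectivity index = HDF IC50 / cancer-line IC50.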

[12] = tested on: Pseudomonas aeruginosa (ATCC 13048); test: Agar diffusion test, P. aeruginosa; type: cell-based; conditions: ATCC13048, read-out: Zone of inhibition PA
[13] = tested on: Staphylococcus aureus (ATCC 10145); test: Agar diffusion test, S. aureus; type: cell-based; conditions: ATCC10145, read-out: Zone of inhibition SA
[14] = ABTS radical scavenging assay
[15] = tested on: Bacillus cereus (ATCC 11778); test: Micro-broth dilution assay; type: cell-based; conditions: ATCC11778, read-out: MIC BC
B. subtilis (ATCC 6633) = test: Micro-broth dilution assay; type: cell-based; conditions: Bacillus subtilis, ATCC6633, read-out: MIC BS
[16] = tested on: Bacillus cereus (ATCC 11778); test: Agar diffusion test, B. cereus; type: cell-based; conditions: ATCC11778, read-out: Zone of inhibition BC
[17] = DPPH radical scavenging assay

SMILES | SI MCF-7 (selectivity index) [1] | SI U87 (selectivity index) [2] | SI A549 (selectivity index) [4] | MIC [6] [µg/mL] | MIC [7] [µg/mL] | MIC [8] [µg/mL] | IC50 ([1]; Homo sapiens, MCF7, 96 h) [µM] | inhibition zones, range over susceptible strains [9] | IC50 ([2]; Homo sapiens, U-87 MG, 96 h) [µM] | zone of inhibition at 100 µg/disc [10] [mm] | zone of inhibition at 300 µg/disc [10] [mm] | zone of inhibition at 500 µg/disc [10] [mm] | cytotoxic / anti-proliferative activity in words [11] | zone of inhibition at 100 µg/disc [12] [mm] | zone of inhibition at 300 µg/disc [12] [mm] | zone of inhibition at 500 µg/disc [12] [mm] | zone of inhibition at 100 µg/disc [13] [mm] | zone of inhibition at 300 µg/disc [13] [mm] | zone of inhibition at 500 µg/disc [13] [mm] | IC50 ± SD, ABTS [14] [µg/mL] | further results
N.N.[Cl][Pt][Cl] [Cisplatin, reference compound] | 1.5 | 1.5 | 1.3 | – | – | – | – | – | – | – | – | – | – | – | – | – | – | – | – | – | IC50 ([1]; MTT, 96 h treatment): 26.9 ± 4.7 µM; IC50 ([2]; MTT, 96 h treatment): 28.3 ± 5.3 µM; morphological changes of treated cancer cells [3]: became rounded and separated from each other, shrank, and underwent nuclear condensation; IC50 ([4]; MTT, 96 h treatment): 30.4 ± 5.2 µM; IC50 ([5]; MTT, 96 h treatment): 40.9 ± 5.4 µM
COC(=O)c1cn(C2CC2)c2cc(N3CCN(C(=O)c4c(C)nnn4-c4ccc(Cl)cc4)CC3)c(F)cc2c1=O [Compound 6c, methyl 7-(4-(1-(4-chlorophenyl)-4-methyl-1H-1,2,3-triazole-5-carbonyl)piperazin-1-yl)-1-cyclopropyl-6-fluoro-4-oxo-1,4-dihydroquinoline-3-carboxylate] | 4.8 | 23.9 | 1.2 | > 500 | > 500 | 500 (≈ 885 µM) | 61.6 ± 11.1 | 13 to 16 mm | 12.3 ± 5.5 | 11.3 ± 0.7 | 13.6 ± 1.2 | 14.6 ± 0.3 | significant cytotoxic activity against only U-87 and MCF-7 cancer cell lines | 12.3 ± 0.6 | 14.6 ± 0.6 | 16.3 ± 0.6 | 10.6 ± 1.2 | 12.3 ± 0.6 | 13.3 ± 0.3 | 35.1 ± 2.0 (≈ 62.1 µM) | % inhibition ±SD, ABTS ([14]; 5 μg/ml): 14.8 ± 0.6%; % inhibition ±SD, ABTS ([14]; 10 μg/ml): 33.3 ± 0.8%; % inhibition ±SD, ABTS ([14]; 25 μg/ml): 42.7 ± 0.4%; % inhibition ±SD, ABTS ([14]; 50 μg/ml): 59.8 ± 0.3%; % inhibition ±SD, ABTS ([14]; 100 μg/ml): 65.7 ± 0.1%; MIC [15]: 500 µg/mL (≈ 885 µM); MIC (B. subtilis (ATCC 6633)): > 500 µg/mL; zone of inhibition at 100 µg/disc [16]: 12.7 ± 0.6 mm; zone of inhibition at 300 µg/disc [16]: 13.7 ± 1.1 mm; zone of inhibition at 500 µg/disc [16]: 15.3 ± 0.7 mm; IC50 ([4]; Homo sapiens, A549, 96 h): 239 ± 7.9 µM; IC50 ± SD, DPPH [17]: 43.1 ± 1.8 µg/mL (≈ 76.3 µM); % inhibition ±SD, DPPH ([17]; 10 μg/ml): 24.6 ± 1.8%; % inhibition ±SD, DPPH ([17]; 25 μg/ml): 31.7 ± 0.3%; % inhibition ±SD, DPPH ([17]; 50 μg/ml): 52.2 ± 0.2%; % inhibition ±SD, DPPH ([17]; 100 μg/ml): 71.4 ± 0.7%; IC50 ([5]; Homo sapiens, Fibroblast, 96 h): 294 ± 11.4 µM
COC(=O)c1cn(C2CC2)c2cc(N3CCN(C(=O)c4c(C)nnn4-c4ccc(C(F)(F)F)cc4)CC3)c(F)cc2c1=O [Compound 6d, methyl 7-(4-(1-(4-trifluoromethylphenyl)-4-methyl-1H-1,2,3-triazole-5-carbonyl)piperazin-1-yl)-1-cyclopropyl-6-fluoro-4-oxo-1,4-dihydroquinoline-3-carboxylate] | 3.4 | 111.4 | 1.4 | > 500 | 500 (≈ 835 µM) | 500 (≈ 835 µM) | 124 ± 10.6 | 12–14 mm | 3.82 ± 2.9 | 8.3 ± 1.5 | 10.3 ± 0.7 | 12.6 ± 0.7 | significant cytotoxic activity against only U-87 and MCF-7 cancer cell lines | 11.7 ± 0.6 | 13 ± 0.3 | 13.3 ± 0.6 | 10.3 ± 0.6 | 12.3 ± 0.6 | 14.6 ± 1.2 | 31.7 ± 1.9 (≈ 53 µM) | % inhibition ±SD, ABTS ([14]; 5 μg/ml): 21.1 ± 1.0%; % inhibition ±SD, ABTS ([14]; 10 μg/ml): 33.7 ± 0.7%; % inhibition ±SD, ABTS ([14]; 25 μg/ml): 42.8 ± 0.3%; % inhibition ±SD, ABTS ([14]; 50 μg/ml): 61.6 ± 0.6%; % inhibition ±SD, ABTS ([14]; 100 μg/ml): 66.5 ± 0.6%; MIC [15]: > 500 µg/mL; MIC (B. subtilis (ATCC 6633)): > 500 µg/mL; zone of inhibition at 100 µg/disc [16]: 9.6 ± 1.2 mm; zone of inhibition at 300 µg/disc [16]: 11 mm; zone of inhibition at 500 µg/disc [16]: 13.3 ± 0.6 mm; IC50 ([4]; Homo sapiens, A549, 96 h): 308 ± 12.1 µM; IC50 ± SD, DPPH [17]: 58.8 ± 1.7 µg/mL (≈ 98.2 µM); % inhibition ±SD, DPPH ([17]; 5 μg/ml): 13.8 ± 0.2%; % inhibition ±SD, DPPH ([17]; 10 μg/ml): 26.0 ± 0.9%; % inhibition ±SD, DPPH ([17]; 25 μg/ml): 42.1 ± 0.6%; % inhibition ±SD, DPPH ([17]; 50 μg/ml): 46.2 ± 0.3%; % inhibition ±SD, DPPH ([17]; 100 μg/ml): 68.7 ± 0.1%; IC50 ([5]; Homo sapiens, Fibroblast, 96 h): 425 ± 18.5 µM
